Laboratory results taken from ChEMBL document CHEMBL5678818, “Discovery of potent SOS1 inhibitors that block RAS activation via disruption of the RAS-SOS1 interaction” (Proc Natl Acad Sci U S A, 2019).
Calls of active or inactive are those of the source. No cut-off for these calls is given here.

Assays:
[1] = target: Calcium/calmodulin-dependent protein kinase type 1 (Homo sapiens) (UniProt Q14012); assay: Inhibition of CAMK1 (unknown origin) assessed as residual activity at 100 nM by KINOMEscan analysis relative to control
Calcium/calmodulin-dependent protein kinase type 1 (Homo sapiens), sequence (Q14012 whole entry, looked up): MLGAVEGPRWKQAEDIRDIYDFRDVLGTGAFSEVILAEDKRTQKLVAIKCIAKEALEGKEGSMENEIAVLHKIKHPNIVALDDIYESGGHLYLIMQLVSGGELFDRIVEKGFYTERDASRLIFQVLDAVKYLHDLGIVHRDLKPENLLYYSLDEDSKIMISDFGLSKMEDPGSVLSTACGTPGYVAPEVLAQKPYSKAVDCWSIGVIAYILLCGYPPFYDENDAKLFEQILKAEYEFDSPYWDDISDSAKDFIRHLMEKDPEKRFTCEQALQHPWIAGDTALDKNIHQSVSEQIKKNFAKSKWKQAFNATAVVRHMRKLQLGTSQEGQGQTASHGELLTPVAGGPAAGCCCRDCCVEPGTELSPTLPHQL

[2] = target: T1, Myosin-IIIb (Homo sapiens) (UniProt Q8WXR4); assay: Inhibition of MYO3B (unknown origin) assessed as residual activity at 100 nM by KINOMEscan analysis relative to control
T1 sequence (whole entry): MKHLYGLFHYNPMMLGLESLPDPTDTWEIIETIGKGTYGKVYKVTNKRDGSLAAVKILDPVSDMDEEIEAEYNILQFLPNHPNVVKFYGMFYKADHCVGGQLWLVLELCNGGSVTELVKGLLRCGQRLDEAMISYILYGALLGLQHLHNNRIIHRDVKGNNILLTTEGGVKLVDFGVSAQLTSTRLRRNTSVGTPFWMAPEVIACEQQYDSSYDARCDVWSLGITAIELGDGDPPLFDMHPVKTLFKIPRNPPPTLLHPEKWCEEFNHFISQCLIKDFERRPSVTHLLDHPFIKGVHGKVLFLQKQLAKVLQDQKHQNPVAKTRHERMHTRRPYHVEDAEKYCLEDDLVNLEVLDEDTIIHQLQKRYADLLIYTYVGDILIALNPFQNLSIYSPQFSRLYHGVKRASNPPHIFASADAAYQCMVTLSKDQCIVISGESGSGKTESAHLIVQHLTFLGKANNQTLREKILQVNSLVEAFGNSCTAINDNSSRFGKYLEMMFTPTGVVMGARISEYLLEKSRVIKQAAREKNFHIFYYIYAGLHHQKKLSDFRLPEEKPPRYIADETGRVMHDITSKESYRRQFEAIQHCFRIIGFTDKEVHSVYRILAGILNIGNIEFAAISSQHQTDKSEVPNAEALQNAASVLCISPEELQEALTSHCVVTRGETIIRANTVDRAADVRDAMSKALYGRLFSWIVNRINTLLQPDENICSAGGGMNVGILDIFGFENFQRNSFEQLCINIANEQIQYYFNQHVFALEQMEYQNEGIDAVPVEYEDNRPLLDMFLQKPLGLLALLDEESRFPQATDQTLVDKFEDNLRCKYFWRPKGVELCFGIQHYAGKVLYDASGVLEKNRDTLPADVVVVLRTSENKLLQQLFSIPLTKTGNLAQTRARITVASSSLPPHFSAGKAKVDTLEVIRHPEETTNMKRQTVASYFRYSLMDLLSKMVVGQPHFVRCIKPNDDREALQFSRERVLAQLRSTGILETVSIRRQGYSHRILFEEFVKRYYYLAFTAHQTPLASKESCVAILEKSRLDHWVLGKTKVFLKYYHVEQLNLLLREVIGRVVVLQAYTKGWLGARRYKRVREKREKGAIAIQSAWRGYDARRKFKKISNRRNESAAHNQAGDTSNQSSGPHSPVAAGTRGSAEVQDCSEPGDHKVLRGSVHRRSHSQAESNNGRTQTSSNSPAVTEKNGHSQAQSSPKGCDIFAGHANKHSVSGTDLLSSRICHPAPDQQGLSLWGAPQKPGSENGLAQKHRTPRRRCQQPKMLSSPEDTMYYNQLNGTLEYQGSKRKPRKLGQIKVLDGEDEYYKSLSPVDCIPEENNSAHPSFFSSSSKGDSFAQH

[3] = system: eIF-2-alpha kinase GCN2 (Homo sapiens), Q9P2K8 [S808G]; assay: Inhibition of GCN2 S808G mutant […] domain (unknown origin) assessed as residual activity at 100 nM by KINOMEscan analysis relative to control
[4] = target: Focal adhesion kinase 1 (Homo sapiens) (UniProt Q05397); assay: Inhibition of FAK (unknown origin) assessed as residual activity at 100 nM by KINOMEscan analysis relative to control
Focal adhesion kinase 1 (Homo sapiens), sequence (Q05397 2-1052 limits assumed): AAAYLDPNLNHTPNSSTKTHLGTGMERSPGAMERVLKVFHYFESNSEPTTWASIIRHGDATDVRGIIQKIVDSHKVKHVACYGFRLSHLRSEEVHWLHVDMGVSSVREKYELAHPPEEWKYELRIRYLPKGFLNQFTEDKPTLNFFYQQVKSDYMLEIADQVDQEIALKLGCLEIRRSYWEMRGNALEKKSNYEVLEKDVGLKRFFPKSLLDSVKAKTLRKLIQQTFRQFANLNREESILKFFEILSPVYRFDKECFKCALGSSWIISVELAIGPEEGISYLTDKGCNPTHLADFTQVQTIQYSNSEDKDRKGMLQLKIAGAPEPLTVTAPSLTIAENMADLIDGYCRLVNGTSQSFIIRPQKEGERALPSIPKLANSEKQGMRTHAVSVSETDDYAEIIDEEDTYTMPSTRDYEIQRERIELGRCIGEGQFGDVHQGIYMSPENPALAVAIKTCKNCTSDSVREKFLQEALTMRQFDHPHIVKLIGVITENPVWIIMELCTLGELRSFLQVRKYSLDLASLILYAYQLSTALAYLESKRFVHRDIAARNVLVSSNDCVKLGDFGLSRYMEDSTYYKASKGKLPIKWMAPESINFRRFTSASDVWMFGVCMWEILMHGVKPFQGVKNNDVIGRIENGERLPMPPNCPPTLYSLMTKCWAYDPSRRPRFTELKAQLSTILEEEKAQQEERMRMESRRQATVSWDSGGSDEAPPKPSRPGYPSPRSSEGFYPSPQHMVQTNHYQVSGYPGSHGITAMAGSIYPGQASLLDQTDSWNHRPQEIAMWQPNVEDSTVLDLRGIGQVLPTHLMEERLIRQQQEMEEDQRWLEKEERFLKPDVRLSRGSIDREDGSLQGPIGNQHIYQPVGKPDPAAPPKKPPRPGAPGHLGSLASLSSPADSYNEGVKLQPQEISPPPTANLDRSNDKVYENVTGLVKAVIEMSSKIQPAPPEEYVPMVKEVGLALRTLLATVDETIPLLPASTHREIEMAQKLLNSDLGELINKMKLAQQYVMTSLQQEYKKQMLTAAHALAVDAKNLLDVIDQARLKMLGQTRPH

[5] = system: Phosphatidylinositol 4,5-bisphosphate 3-kinase catalytic subunit alpha isoform (Homo sapiens), P42336 [E542K]; assay: Inhibition of PIK3CA E542K mutant (unknown origin) assessed as residual activity at 100 nM by KINOMEscan analysis relative to control
Phosphatidylinositol 4,5-bisphosphate 3-kinase catalytic subunit alpha isoform (Homo sapiens), P42336 [E542K], sequence (P42336 whole entry E542K, canonical isoform): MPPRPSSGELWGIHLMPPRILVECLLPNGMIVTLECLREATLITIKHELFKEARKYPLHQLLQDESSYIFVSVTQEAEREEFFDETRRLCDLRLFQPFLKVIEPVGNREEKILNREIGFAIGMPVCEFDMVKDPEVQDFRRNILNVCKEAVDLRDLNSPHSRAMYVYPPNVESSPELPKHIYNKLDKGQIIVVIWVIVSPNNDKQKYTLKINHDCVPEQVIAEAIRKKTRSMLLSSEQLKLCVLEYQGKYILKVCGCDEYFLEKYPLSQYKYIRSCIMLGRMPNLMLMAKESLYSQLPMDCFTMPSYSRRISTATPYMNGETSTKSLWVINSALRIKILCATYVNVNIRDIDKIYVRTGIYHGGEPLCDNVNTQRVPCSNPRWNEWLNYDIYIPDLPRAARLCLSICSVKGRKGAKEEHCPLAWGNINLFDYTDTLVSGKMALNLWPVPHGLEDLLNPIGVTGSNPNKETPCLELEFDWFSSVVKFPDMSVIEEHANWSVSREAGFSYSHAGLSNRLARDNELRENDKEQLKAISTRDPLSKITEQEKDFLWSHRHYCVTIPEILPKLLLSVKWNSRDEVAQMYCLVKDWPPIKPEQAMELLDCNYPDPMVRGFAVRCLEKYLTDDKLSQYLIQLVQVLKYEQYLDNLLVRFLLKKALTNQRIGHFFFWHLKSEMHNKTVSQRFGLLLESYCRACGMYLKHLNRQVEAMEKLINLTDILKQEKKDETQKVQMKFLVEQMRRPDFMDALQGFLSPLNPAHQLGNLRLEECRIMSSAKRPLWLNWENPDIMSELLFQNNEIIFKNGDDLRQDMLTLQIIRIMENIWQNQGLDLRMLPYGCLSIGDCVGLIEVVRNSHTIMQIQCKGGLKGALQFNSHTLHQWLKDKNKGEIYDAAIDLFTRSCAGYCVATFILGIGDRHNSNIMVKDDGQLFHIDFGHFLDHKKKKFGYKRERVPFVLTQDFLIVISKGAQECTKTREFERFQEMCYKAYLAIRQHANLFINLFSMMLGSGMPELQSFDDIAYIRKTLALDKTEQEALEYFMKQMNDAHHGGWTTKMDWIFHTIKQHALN

[6] = system: Mast/stem cell growth factor receptor Kit (Homo sapiens), P10721 [V559D]; assay: Inhibition of KIT V559D mutant (unknown origin) assessed as residual activity at 100 nM by KINOMEscan analysis relative to control
[7] = target: Casein kinase I isoform delta (Homo sapiens) (UniProt P48730); assay: Inhibition of CSNK1D (unknown origin) assessed as residual activity at 100 nM by KINOMEscan analysis relative to control
Casein kinase I isoform delta (Homo sapiens), sequence (P48730 whole entry, looked up, canonical isoform): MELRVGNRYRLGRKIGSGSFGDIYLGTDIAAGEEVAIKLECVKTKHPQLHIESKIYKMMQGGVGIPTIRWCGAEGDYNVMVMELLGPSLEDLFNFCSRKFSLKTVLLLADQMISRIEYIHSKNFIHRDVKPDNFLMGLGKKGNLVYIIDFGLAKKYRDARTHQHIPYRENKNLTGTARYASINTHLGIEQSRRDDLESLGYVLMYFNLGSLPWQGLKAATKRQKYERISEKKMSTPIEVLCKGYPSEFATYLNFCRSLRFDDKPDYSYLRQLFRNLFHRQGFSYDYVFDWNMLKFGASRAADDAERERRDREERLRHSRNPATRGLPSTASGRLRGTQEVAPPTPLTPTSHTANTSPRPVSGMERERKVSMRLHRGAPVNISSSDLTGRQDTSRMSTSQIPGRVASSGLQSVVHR

[8] = target: Cyclin-dependent kinase 17 (Homo sapiens) (UniProt Q00537); assay: Inhibition of PCTK2 (unknown origin) assessed as residual activity at 100 nM by KINOMEscan analysis relative to control
Cyclin-dependent kinase 17 (Homo sapiens), sequence (Q00537 whole entry, looked up): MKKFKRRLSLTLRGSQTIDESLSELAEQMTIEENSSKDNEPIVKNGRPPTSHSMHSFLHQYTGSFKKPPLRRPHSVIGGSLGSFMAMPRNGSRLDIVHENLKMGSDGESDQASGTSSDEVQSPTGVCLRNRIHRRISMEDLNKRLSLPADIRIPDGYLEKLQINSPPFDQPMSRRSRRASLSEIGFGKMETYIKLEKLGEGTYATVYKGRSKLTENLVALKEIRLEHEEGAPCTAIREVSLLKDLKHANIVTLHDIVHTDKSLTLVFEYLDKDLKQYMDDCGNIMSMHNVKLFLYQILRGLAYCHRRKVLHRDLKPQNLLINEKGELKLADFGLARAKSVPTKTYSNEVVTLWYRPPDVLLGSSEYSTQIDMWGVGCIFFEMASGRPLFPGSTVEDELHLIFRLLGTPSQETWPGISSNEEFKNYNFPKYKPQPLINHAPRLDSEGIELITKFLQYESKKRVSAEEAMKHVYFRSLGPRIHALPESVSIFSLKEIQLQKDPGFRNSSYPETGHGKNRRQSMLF

[9] = target: Serine/threonine-protein kinase SIK1 (Homo sapiens) (UniProt P57059); assay: Inhibition of SIK (unknown origin) assessed as residual activity at 100 nM by KINOMEscan analysis relative to control
Serine/threonine-protein kinase SIK1 (Homo sapiens), sequence (P57059 whole entry): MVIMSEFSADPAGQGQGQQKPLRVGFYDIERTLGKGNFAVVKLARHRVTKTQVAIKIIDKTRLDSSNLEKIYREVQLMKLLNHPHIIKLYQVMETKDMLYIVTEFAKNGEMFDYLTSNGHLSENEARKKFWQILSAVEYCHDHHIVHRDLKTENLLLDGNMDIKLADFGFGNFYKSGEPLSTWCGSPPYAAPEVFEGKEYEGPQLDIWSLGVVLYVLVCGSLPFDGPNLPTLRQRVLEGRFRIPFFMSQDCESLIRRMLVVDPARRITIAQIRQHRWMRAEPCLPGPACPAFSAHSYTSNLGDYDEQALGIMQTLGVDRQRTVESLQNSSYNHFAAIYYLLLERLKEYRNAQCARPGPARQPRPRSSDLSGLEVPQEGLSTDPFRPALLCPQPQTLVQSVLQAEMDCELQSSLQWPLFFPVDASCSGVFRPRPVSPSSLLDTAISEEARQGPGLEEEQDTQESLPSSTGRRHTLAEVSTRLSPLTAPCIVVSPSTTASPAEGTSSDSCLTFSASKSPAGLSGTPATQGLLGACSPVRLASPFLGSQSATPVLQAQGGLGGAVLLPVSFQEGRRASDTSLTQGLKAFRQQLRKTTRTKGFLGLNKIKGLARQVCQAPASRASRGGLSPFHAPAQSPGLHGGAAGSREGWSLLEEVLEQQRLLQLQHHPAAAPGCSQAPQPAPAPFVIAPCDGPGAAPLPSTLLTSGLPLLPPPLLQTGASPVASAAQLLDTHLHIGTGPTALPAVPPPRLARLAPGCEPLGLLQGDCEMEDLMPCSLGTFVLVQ

K562 = assay: Effect on total ERK level in human K562 cells incubated for 60 mins by HTRF analysis; format: functional, cell-based
How it was run: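 K-562 cells (wild-type KRAS) were sourced from ATCC. Cells were incubated with compound for 60 min, and total ERK was quantified alongside pERK.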

Structure (SMILES)	Activity [1] [%]	Activity [2] [%]	Activity [3] [%]	Activity [4] [%]	Activity [5] [%]	Activity [6] [%]	Activity [7] [%]	Activity [8] [%]	Activity [9] [%]	Activity (K562)
COc1cc2ncnc(N[C@H](C)c3cccc4ccccc34)c2cc1OC	100	98	100	100	74	100	97	86	85	–
CNCc1ccccc1-c1csc([C@@H](C)Nc2nc(C)nc3cc(OC)c(OC)cc23)c1 [BAY-293]	–	–	–	–	–	–	–	–	–	inactive
